Results: ChEMBL document CHEMBL1933017, “Synthesis and biological evaluation of some thiazolidinones as antimicrobial agents” (2012)
Converted amounts (≈) assume the structure as drawn.

Tests used:
Proteus vulgaris [1] = assay: Antibacterial activity against Proteus vulgaris at 100 ug/disc after 24 hrs by disc diffusion method; assay type: functional; details: read-out: DIZ
Method in brief: (§1)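 Paper disc diffusion on autoclaved Mueller-Hinton agar poured 5 mm deep. Agar was swab-inoculated with 10⁵ CFU/mL suspension (0.5 McFarland). Discs 6.25 mm across were soaked in compound solution in DMSO (3.12–100 µg/mL) and plates incubated 24 h at (37 ± 1) °C. Read-out was inhibition zone (mm). DMSO control disc; ciprofloxacin or ketoconazole reference, 100 µg/disc. Mean of three independent experiments.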

Shigella flexneri [2] = assay: Antibacterial activity against Shigella flexneri at 100 ug/disc after 24 hrs by disc diffusion method; assay type: functional; details: read-out: DIZ; method in brief: as §1
Staphylococcus aureus [3] = assay: Antibacterial activity against Staphylococcus aureus after 24 hrs by agar streak dilution method; assay type: functional
Method in brief: (§2)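 MIC by agar streak dilution. Graded amounts of DMSO stock (100 μg/mL) were mixed into molten sterile nutrient agar and poured 4–5 mm deep. Serial concentrations spanned 3.12–100 µg/mL. Plates were inoculated with about 10⁵ CFU/mL of bacterial suspension and incubated at (37 ± 1) °C for 24 h. Each value is the mean of three independent experiments.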

Bacillus cereus [4] = assay: Antibacterial activity against Bacillus cereus after 24 hrs by agar streak dilution method; assay type: functional; method in brief: as §2
Escherichia coli [5] = assay: Antibacterial activity against Escherichia coli after 24 hrs by agar streak dilution method; assay type: functional; method in brief: as §2
Pseudomonas aeruginosa [6] = assay: Antibacterial activity against Pseudomonas aeruginosa […] after 24 hrs by agar streak dilution method; assay type: functional
Klebsiella pneumoniae [7] = assay: Antibacterial activity against Klebsiella pneumoniae […] after 24 hrs by agar streak dilution method; assay type: functional
Salmonella typhi [8] = assay: Antibacterial activity against Salmonella Typhi after 24 hrs by agar streak dilution method; assay type: functional, Salmonella enterica subsp. enterica serovar Typhi; details: Salmonella enterica
Method in brief: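 Agar streak dilution: DMSO stock (100 µg/mL) graded into molten sterile nutrient agar, poured 4–5 mm deep and solidified. Plates carry serial dilutions spanning 3.12–100 µg/mL. Applied ~10⁵ CFU/mL suspension, then incubated 24 h at (37 ± 1) °C. MIC read as the lowest inhibitory concentration; each value is the mean of three independent experiments.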

Proteus vulgaris [9] = assay: Antibacterial activity against Proteus vulgaris after 24 hrs by agar streak dilution method; assay type: functional; method in brief: as §2
Shigella flexneri [10] = assay: Antibacterial activity against Shigella flexneri after 24 hrs by agar streak dilution method; assay type: functional; method in brief: as §2
Aspergillus niger [11] = assay: Antifungal activity against Aspergillus niger after 48 hrs by agar streak dilution method; assay type: functional
Method in brief: (§3)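 Fungal MIC by agar streak dilution on Sabouraud dextrose agar, poured 4–5 mm deep. Compound from a DMSO stock (100 μg/mL) was incorporated at serial concentrations of 3.12–100 µg/mL. Plates were inoculated with about 10⁵ CFU/mL of suspension and incubated at (37 ± 1) °C for 48 h. Each value is the mean of three independent experiments.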

Aspergillus fumigatus [12] = assay: Antifungal activity against Aspergillus fumigatus after 48 hrs by agar streak dilution method; assay type: functional; method in brief: as §3
Aspergillus clavatus [13] = assay: Antifungal activity against Aspergillus clavatus after 48 hrs by agar streak dilution method; assay type: functional; method in brief: as §3
Candida albicans [14] = assay: Antifungal activity against Candida albicans after 48 hrs by agar streak dilution method; assay type: functional; method in brief: as §3
Aspergillus niger [15] = assay: Antifungal activity against Aspergillus niger at 100 ug/disc after 24 hrs by disc diffusion method; assay type: functional; details: read-out: DIZ; method in brief: as §1
Aspergillus fumigatus [16] = assay: Antifungal activity against Aspergillus fumigatus at 100 ug/disc after 24 hrs by disc diffusion method; assay type: functional; details: read-out: DIZ; method in brief: as §1
Aspergillus clavatus [17] = assay: Antifungal activity against Aspergillus clavatus at 100 ug/disc after 24 hrs by disc diffusion method; assay type: functional; details: read-out: DIZ; method in brief: as §1
Candida albicans [18] = assay: Antifungal activity against Candida albicans at 100 ug/disc after 24 hrs by disc diffusion method; assay type: functional; details: read-out: DIZ; method in brief: as §1
Staphylococcus aureus [19] = assay: Antibacterial activity against Staphylococcus aureus at 100 ug/disc after 24 hrs by disc diffusion method; assay type: functional; details: read-out: DIZ; method in brief: as §1
Bacillus cereus [20] = assay: Antibacterial activity against Bacillus cereus at 100 ug/disc after 24 hrs by disc diffusion method; assay type: functional; details: read-out: DIZ; method in brief: as §1
Escherichia coli [21] = assay: Antibacterial activity against Escherichia coli at 100 ug/disc after 24 hrs by disc diffusion method; assay type: functional; details: read-out: DIZ; method in brief: as §1
Pseudomonas aeruginosa [22] = assay: Antibacterial activity against Pseudomonas aeruginosa at 100 ug/disc after 24 hrs by disc diffusion method; assay type: functional; details: read-out: DIZ; method in brief: as §1
Klebsiella pneumoniae [23] = assay: Antibacterial activity against Klebsiella pneumoniae at 100 ug/disc after 24 hrs by disc diffusion method; assay type: functional; details: read-out: DIZ; method in brief: as §1
Salmonella typhi [24] = assay: Antibacterial activity against Salmonella Typhi at 100 ug/disc after 24 hrs by disc diffusion method; assay type: functional, Salmonella enterica subsp. enterica serovar Typhi; details: Salmonella enterica, read-out: DIZ
Method in brief: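 Paper disc diffusion on Mueller-Hinton agar poured 5 mm deep; 10⁵ CFU/mL suspension (0.5 McFarland) swabbed over surface. 6.25 mm filter paper discs soaked in compound in DMSO, incubated 24 h at (37 ± 1) °C; inhibition zone diameter in mm. DMSO disc as blank; ciprofloxacin 100 µg/disc as reference. Mean of three independent experiments.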

Compound	zone of inhibition at 100 µg/disc (Proteus vulgaris [1]) [mm]	zone of inhibition at 100 µg/disc (Shigella flexneri [2]) [mm]	MIC (Staphylococcus aureus [3]) [µg/mL]	MIC (Bacillus cereus [4]) [µg/mL]	MIC (Escherichia coli [5]) [µg/mL]	MIC (Pseudomonas aeruginosa [6]) [µg/mL]	MIC (Klebsiella pneumoniae [7]) [µg/mL]	MIC (Salmonella typhi [8]) [µg/mL]	MIC (Proteus vulgaris [9]) [µg/mL]	MIC (Shigella flexneri [10]) [µg/mL]	MIC (Aspergillus niger [11]) [µg/mL]	MIC (Aspergillus fumigatus [12]) [µg/mL]	MIC (Aspergillus clavatus [13]) [µg/mL]	MIC (Candida albicans [14]) [µg/mL]	zone of inhibition at 100 µg/disc (Aspergillus niger [15]) [mm]	zone of inhibition at 100 µg/disc (Aspergillus fumigatus [16]) [mm]	zone of inhibition at 100 µg/disc (Aspergillus clavatus [17]) [mm]	zone of inhibition at 100 µg/disc (Candida albicans [18]) [mm]	zone of inhibition at 100 µg/disc (Staphylococcus aureus [19]) [mm]	zone of inhibition at 100 µg/disc (Bacillus cereus [20]) [mm]	further results
CCN1CCN(CC2SC(c3ccc(OC)c(OC)c3)N(c3ccc(Nc4nc(Oc5cc(=O)n(C)c6ccccc56)nc(N(C)C)n4)cc3)C2=O)CC1 (stereo unspecified)	23	22	25 (≈ 33.2 µM)	12.5 (≈ 16.6 µM)	25 (≈ 33.2 µM)	12.5 (≈ 16.6 µM)	50 (≈ 66.5 µM)	25 (≈ 33.2 µM)	50 (≈ 66.5 µM)	50 (≈ 66.5 µM)	100 (≈ 133 µM)	25 (≈ 33.2 µM)	50 (≈ 66.5 µM)	50 (≈ 66.5 µM)	21	26	24	23	23	24	zone of inhibition at 100 µg/disc (Escherichia coli [21]): 24 mm; zone of inhibition at 100 µg/disc (Pseudomonas aeruginosa [22]): 24 mm; zone of inhibition at 100 µg/disc (Klebsiella pneumoniae [23]): 23 mm; zone of inhibition at 100 µg/disc (Salmonella typhi [24]): 25 mm
CCN1CCN(CC2SC(c3ccc(O)cc3)N(c3ccc(Nc4nc(Oc5cc(=O)n(C)c6ccccc56)nc(N(C)C)n4)cc3)C2=O)CC1 (stereo unspecified)	16	13	25 (≈ 35.3 µM)	50 (≈ 70.6 µM)	50 (≈ 70.6 µM)	100 (≈ 141 µM)	50 (≈ 70.6 µM)	50 (≈ 70.6 µM)	100 (≈ 141 µM)	100 (≈ 141 µM)	100 (≈ 141 µM)	50 (≈ 70.6 µM)	100 (≈ 141 µM)	100 (≈ 141 µM)	18	21	21	19	23	20	zone of inhibition at 100 µg/disc (Escherichia coli [21]): 16 mm; zone of inhibition at 100 µg/disc (Pseudomonas aeruginosa [22]): 14 mm; zone of inhibition at 100 µg/disc (Klebsiella pneumoniae [23]): 19 mm; zone of inhibition at 100 µg/disc (Salmonella typhi [24]): 17 mm
CCN1CCN(CC2SC(c3ccc(F)cc3)N(c3ccc(Nc4nc(Oc5cc(=O)n(C)c6ccccc56)nc(N(C)C)n4)cc3)C2=O)CC1 (stereo unspecified)	22	19	6.25 (≈ 8.8 µM)	6.25 (≈ 8.8 µM)	6.25 (≈ 8.8 µM)	12.5 (≈ 17.6 µM)	25 (≈ 35.2 µM)	6.25 (≈ 8.8 µM)	25 (≈ 35.2 µM)	25 (≈ 35.2 µM)	12.5 (≈ 17.6 µM)	12.5 (≈ 17.6 µM)	25 (≈ 35.2 µM)	25 (≈ 35.2 µM)	26	28	25	25	27	28	zone of inhibition at 100 µg/disc (Escherichia coli [21]): 28 mm; zone of inhibition at 100 µg/disc (Pseudomonas aeruginosa [22]): 25 mm; zone of inhibition at 100 µg/disc (Klebsiella pneumoniae [23]): 25 mm; zone of inhibition at 100 µg/disc (Salmonella typhi [24]): 27 mm
CCN1CCN(CC2SC(c3ccc(Cl)cc3Cl)N(c3ccc(Nc4nc(Oc5cc(=O)n(C)c6ccccc56)nc(N(C)C)n4)cc3)C2=O)CC1 (stereo unspecified)	20	26	6.25 (≈ 8.22 µM)	12.5 (≈ 16.4 µM)	12.5 (≈ 16.4 µM)	25 (≈ 32.9 µM)	25 (≈ 32.9 µM)	50 (≈ 65.7 µM)	12.5 (≈ 16.4 µM)	6.25 (≈ 8.22 µM)	6.25 (≈ 8.22 µM)	25 (≈ 32.9 µM)	12.5 (≈ 16.4 µM)	12.5 (≈ 16.4 µM)	28	17	25	28	25	19	zone of inhibition at 100 µg/disc (Escherichia coli [21]): 24 mm; zone of inhibition at 100 µg/disc (Pseudomonas aeruginosa [22]): 21 mm; zone of inhibition at 100 µg/disc (Klebsiella pneumoniae [23]): 23 mm; zone of inhibition at 100 µg/disc (Salmonella typhi [24]): 15 mm
